Experimental data: PubChem BioAssay AID488974 (NMMLSC, 2010)
The source made the active and inactive calls.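 How the source made its calls: active means ratio of toxic midpoint dose to chemo-reversal midpoint dose above 10, among compounds with toxic midpoint under 15 µM; inactive means the rest.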

Test system: Igrove/Jurkat-DNR chemoreversal, trypan blue viability, 7 d
Assay: chemoreversal in ABCG2 cells, dose response, ABC transporter inhibitor project, paired ABCB1 counter-screen, SAR hit validation (AID 488974)
Details: for CC50: measured here: toxicity in resistant cells alone
Outline: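 System: drug-resistant human Igrove (ABCG2 arm) and Jurkat/DNR (ABCB1 counterscreen) cells. Input: 100,000 cells/mL. Also added: fixed selective agents mitoxantrone (Igrove) and daunorubicin (Jurkat/DNR). Doses: compound 0.1–100 µM series. Schedule: compound exposure over 7 days. Measured by: trypan blue exclusion with cell counting by light microscopy. Measure: chemo-reversal 50% viability concentration.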

SMILES	EC50	CC50
Cc1cc(N2CCN(C(=O)c3ccco3)CC2)n2nc(-c3ccccc3)nc2n1	2.94 µM (inactive)	16.2 µM
Cc1nc2cc(-c3cccc(Cl)c3)nn2c(N2CCN(C(=O)c3ccco3)CC2)c1C	0.17 µM	47.4 µM
O=C(c1ccco1)N1CCN(c2c3c(nc4cc(-c5cccc(F)c5)nn24)CCCC3)CC1	0.39 µM (inactive)	5.77 µM
O=C(Cc1ccccc1)N1CCN(c2cc(-c3ccccc3)nc3cc(-c4cccc(Cl)c4)nn23)CC1	0.6 µM	> 100 µM
COc1cccc(-c2cc(N3CCN(C(=O)c4ccoc4)CC3)n3nc(-c4cccc(OC)c4)cc3n2)c1	0.68 µM	> 100 µM
O=C(c1ccoc1)N1CCN(c2cc(-c3cccnc3)nc3cc(-c4cccc(Cl)c4)nn23)CC1	0.02 µM (inactive)	5.77 µM
COc1ccc(-c2cc3nc(C)c(C)c(N4CCN(C(C)=O)CC4)n3n2)cc1	3.28 µM	81.7 µM
COc1cccc(-c2cc3nc(C)c(C)c(N4CCN(Cc5ccco5)CC4)n3n2)c1	0.09 µM	> 100 µM
Cc1nc2ncnn2c(N2CCN(C(=O)c3ccco3)CC2)c1Cc1ccccc1	10.1 µM (inactive)	> 100 µM
O=C(c1cccnc1)N1CCN(c2cc(-c3ccccc3)nc3cc(-c4cccc(Cl)c4)nn23)CC1	0.13 µM (inactive)	10.3 µM
COc1cccc(-c2cc3nc(C)c(C)c(N4CCN(C(=O)c5ccoc5)CC4)n3n2)c1	0.76 µM	> 100 µM
Cc1ccc(-c2cc3nc(-c4ccccc4)cc(N4CCN(C(=O)c5ccoc5)CC4)n3n2)cc1	0.45 µM	86 µM
COc1ccc(-c2cc3nc(C)c(C)c(N4CCN(C(=O)c5ccco5)CC4)n3n2)cc1	1.44 µM (inactive)	10.5 µM
O=C(c1ccoc1)N1CCN(c2cc(-c3ccco3)nc3cc(-c4cccc(Cl)c4)nn23)CC1	1.38 µM (inactive)	10.8 µM
COc1cccc(C(=O)N2CCN(c3cc(-c4ccccc4)nc4cc(-c5cccc(Cl)c5)nn34)CC2)c1	0.21 µM	> 101 µM
O=C(c1ccco1)N1CCN(c2cc(Cc3ccccc3)nc3cc(-c4cccc(Cl)c4)nn23)CC1	1.38 µM (inactive)	10.5 µM
Cc1cc(N2CCN(C(=O)c3ccco3)CC2)n2nc(C)c(-c3ccccc3)c2n1	2.18 µM	22.3 µM
O=C(c1ccoc1)N1CCN(c2cc(-c3ccco3)nc3cc(-c4ccccc4)nn23)CC1	0.31 µM	18.3 µM
COc1cc(OC)cc(-c2cc3nc(C)c(C)c(N4CCN(C(=O)c5ccoc5)CC4)n3n2)c1	0.95 µM	> 100 µM

SMILES	EC50	CC50
COc1ccccc1-c1cc2nc(-c3ccccc3)cc(N3CCN(C(=O)c4ccoc4)CC3)n2n1	0.49 µM (inactive)	6.5 µM
Cc1nc2cc(-c3ccc4c(c3)OCO4)nn2c(N2CCN(C(=O)c3ccoc3)CC2)c1C	1.63 µM	> 100 µM
O=C(c1ccoc1)N1CCN(c2cc(-c3ccncc3)nc3cc(-c4cccc(Cl)c4)nn23)CC1	0.89 µM	57.8 µM
Cc1cc(N2CCN(C(=O)c3ccco3)CC2)n2nc(-c3ccc(F)cc3)cc2n1	0.14 µM	40.4 µM
COc1ccc(-c2cc3nc(-c4ccccc4)cc(N4CCN(C(=O)c5ccoc5)CC4)n3n2)cc1	0.38 µM	> 100 µM
O=C(c1ccncc1)N1CCN(c2cc(-c3ccccc3)nc3cc(-c4cccc(Cl)c4)nn23)CC1	0.15 µM	28.3 µM
Cc1nc2cc(-c3ccc(F)cc3)nn2c(N2CCN(C(=O)c3ccco3)CC2)c1C	0.12 µM (inactive)	5.33 µM
COc1ccc(-c2cc3nc(-c4ccccc4)cc(N4CCN(C(=O)c5ccsc5)CC4)n3n2)cc1	0.17 µM	30.6 µM
Cc1nc2cc(-c3cccc(Cl)c3)nn2c(N2CCN(C(=O)c3ccoc3)CC2)c1C	0.6 µM	> 100 µM
COc1ccc(-c2[nH]nc3nc(N4CCN(C(=O)c5ccoc5)CC4)cc(C(F)(F)F)c23)cc1	0.46 µM (inactive)	1.31 µM
O=C(c1ccco1)N1CCN(c2cc(-c3ccccc3)nc3cc(-c4cccc(F)c4)nn23)CC1	0.76 µM (inactive)	8.25 µM
O=C(c1ccco1)N1CCN(c2cc(-c3ccccc3)nc3cc(-c4cccc(Cl)c4)nn23)CC1	0.14 µM (inactive)	6 µM
COc1ccc(-c2cc3nc(-c4ccccc4)cc(N4CCN(C(=O)c5ccccc5)CC4)n3n2)cc1	0.2 µM	82.6 µM
Cc1nc2cc(-c3cccc(Cl)c3)nn2c(N2CCN(C(=O)c3ccsc3)CC2)c1C	0.49 µM (inactive)	14.9 µM
O=C(c1ccoc1)N1CCN(c2cc(-c3ccccc3)nc3cc(-c4ccncc4)nn23)CC1	1.5 µM	22.3 µM
COc1cccc(-c2cc3nc(-c4ccco4)cc(N4CCN(C(=O)c5ccoc5)CC4)n3n2)c1	1 µM	> 100 µM
O=C(C1CCCO1)N1CCN(c2c3c(nc4cc(-c5cccc(F)c5)nn24)CCCC3)CC1 (centres undefined)	0.2 µM	17.5 µM
CC(=O)N1CCN(c2c(C)c(C)nc3cc(-c4cccc(F)c4)nn23)CC1	0.73 µM	> 100 µM
